Key:
Details in all cases: in vivo
Homo sapiens [1] = experiment: AUC(0 to infinity) as total radioactivity in human plasma at 100 mg, po administered as single dose by LC-MS/MS analysis; type: ADME, organism-based; parameters: dose 100 mg, route oral, dosed compound name [14C]lixivaptan, time infinity
Summary of the method: (§1)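 Fasted healthy males took one oral 100 mg (200 µCi) [14C]lixivaptan dose. Plasma was drawn from predose to 144 h. Total radioactivity was measured by LSC and converted to ng-equiv/ml via the dose specific activity; lixivaptan by validated LC-MS/MS. Noncompartmental analysis: Cmax observed; kel by log-linear regression; AUC0-t by linear trapezoid; extrapolation as Cest/kel.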

Canis familiaris [2] = experiment: Cmax as total radioactivity in male beagle dog plasma at 10 mg/kg, po administered as single dose by LC-MS/MS analysis; type: ADME, organism-based, Canis lupus familiaris; parameters: dose 10 mg/kg, dosed compound name [14C]lixivaptan, route oral
Summary of the method: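 Four male beagles were fasted 18 h and gavaged once with 10 mg/kg (2 ml/kg) [14C]lixivaptan as a 5.0 mg/ml water/pluronic F68 suspension. Jugular K2EDTA blood was sampled from 0.25 to 168 h. Plasma total radioactivity was counted by LSC as ng-equiv/ml and lixivaptan by validated LC-MS/MS. Noncompartmental Cmax, t1/2 and trapezoidal AUC were derived.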

[3] = Drug recovery in urine of male Sprague-Dawley rat at 10 mg/kg, po administered as single dose via gavage measured after 168 hrs by liquid scintillation counting; type: ADME, organism-based; parameters: dose 10 mg/kg, dosed compound name [14C]lixivaptan, route oral
Summary of the method: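 Intact SD rats (3/gender) dosed by gavage with [14C]drug 10 mg/kg (10 ml/kg, pluronic F68/water), housed in metabolism cages; urine and feces at 0-8, 8-24 h, then every 24 h to 7 days. Urine counted by LSC; feces homogenized 20% w/w in water, combusted, trapped CO2 counted; cage wash/debris included; % of dose.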

Homo sapiens [4] = experiment: AUC(0 to t) as total radioactivity in human plasma at 100 mg, po administered as single dose by LC-MS/MS analysis; type: ADME, organism-based; parameters: dosed compound name [14C]lixivaptan; summary of the method: as §1
Rattus norvegicus = experiment: Tmax as total radioactivity in male Sprague-Dawley rat plasma at 10 mg/kg, po administered as single dose via gavage by LC-MS/MS analysis; type: ADME, organism-based; parameters: dose 10 mg/kg, dosed compound name [14C]lixivaptan, route oral
Summary of the method: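 Jugular-vein cannulated SD rats (5/gender) given gavage [14C]drug 10 mg/kg in pluronic F68/water; K2EDTA blood 0.25-168 h with donor blood replacement. Parent by validated LC-MS/MS, radioactivity by LSC; Tmax observed; t1/2 = 0.693/kel by terminal log-linear regression.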

Canis familiaris [5] = experiment: Half life as total radioactivity in male beagle dog plasma at 10 mg/kg, po administered as single dose by LC-MS/MS analysis; type: ADME, organism-based, Canis lupus familiaris; parameters: dose 10 mg/kg, dosed compound name [14C]lixivaptan, route oral
Summary of the method: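 Male beagles given 10 mg/kg [14C]drug oral suspension; jugular K2EDTA blood at 0.25-168 h. Parent by validated LC-MS/MS, total radioactivity by LSC; Tmax observed; t1/2 = 0.693/kel from terminal log-linear regression.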

Canis familiaris [6] = experiment: Drug level in beagle dog plasma at 10 mg/kg, po administered as single dose measured after 24 hrs by liquid scintillation counting; type: ADME, organism-based, Canis lupus familiaris; parameters: dose 10 mg/kg, dosed compound name [14C]lixivaptan, route oral
Summary of the method: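 Four male beagles fasted 18 h were gavaged once with [14C]lixivaptan at 10 mg/kg (2 ml/kg). The 5.0 mg/ml suspension was in deionized water with pluronic F68 (1.04 µCi/mg). Jugular K2EDTA plasma was taken at 2, 8 and 24 h and extracted twice with 2 volumes of acetonitrile. Profiling used C18 radio-HPLC (ammonium formate/acetonitrile gradient) with on-line flow scintillation detection. Each peak is reported as percent of plasma radioactivity.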

AUC (Homo sapiens [1]): 26200 ng.Eq.hr/ml
Cmax (Canis familiaris [2]): 3570 ngequiv/ml
Radiolabel recovery [3]: 5.77%
AUCt (Homo sapiens [4]): 24700 ng.Eq.hr/ml
Tmax (Rattus norvegicus): 3.2 h
t1/2 (Canis familiaris [5]): 69.7 h
Compound recovery (Canis familiaris [6]): 7.4%
SMILES: Cc1ccc(F)cc1[14C](=O)Nc1ccc(C(=O)N2Cc3cccn3Cc3ccccc32)c(Cl)c1
